The list is not random: actives were taken first. Their share in the collection is about 2.8%.
pCIP destab – p/CIP-EGFP fusion destabilizers, primary screen, fluorescence, F442A cells; AID 1984, 2009; Q05BA5; 290,000 compounds, 0.01% hits; decrease of EGFP signal, % at 10 µM; 16 h;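 active = EGFP signal decrease of at least 30% at 10 µM or well 3 SD below plate mean, unless failing retest; inactive = the rest, including hits failing retest or dose response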
UBC13 inh – UBC13 polyubiquitin chain formation inhibitors, primary screen, biochemical, TR-FRET, uHTS; Ubiquitin-conjugating enzyme E2 N (Homo sapiens), P61088; inhibition, % at 20 µM; 330,000 compounds, 0.47% hits; AID 485273, 2010; in the data active = inhibition above about 45%, passing the limit was not always enough
Target sequence (P61088 whole entry, looked up): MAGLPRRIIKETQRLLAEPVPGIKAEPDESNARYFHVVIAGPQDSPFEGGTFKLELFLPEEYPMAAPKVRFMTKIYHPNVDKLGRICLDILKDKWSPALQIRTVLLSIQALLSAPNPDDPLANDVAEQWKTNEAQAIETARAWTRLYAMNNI
PP1 inh – PP1-alpha phosphatase inhibitors, primary screen, counter-screen for PP5 inhibitor project, biochemical, fluorescence, OMFP substrate, single point; Serine/threonine-protein phosphatase PP1-alpha catalytic subunit (Homo sapiens), P62136; purified PP1alpha; inhibition, % at 6.7 µM; 320,000 compounds, 0.9% hits; AID 2235, 2010;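 active = inhibition above the mean inhibition of all tested compounds plus 3 SD, computed separately for each screening campaign, cut at about 15% in these data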
Target sequence (P62136 whole entry, looked up): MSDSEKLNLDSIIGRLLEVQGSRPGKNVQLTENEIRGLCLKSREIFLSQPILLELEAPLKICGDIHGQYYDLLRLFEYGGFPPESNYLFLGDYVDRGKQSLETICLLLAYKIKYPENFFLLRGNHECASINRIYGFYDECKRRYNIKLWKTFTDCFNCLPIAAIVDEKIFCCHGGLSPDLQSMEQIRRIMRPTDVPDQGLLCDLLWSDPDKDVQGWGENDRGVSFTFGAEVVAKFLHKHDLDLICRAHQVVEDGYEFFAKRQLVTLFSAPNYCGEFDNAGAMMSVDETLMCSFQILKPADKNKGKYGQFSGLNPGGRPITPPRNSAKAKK
AI-2 QS mod – Vibrio harveyi AI-2 quorum sensing modulators, primary screen, JMH597 strain, luminescence/OD600 ratio; Vibrio harveyi JMH597 AI-2 luminescence/OD600 ratio, 9 h; hits give low values; strain lacks LuxN and CqsS sensors; 0 = neutral-control median; activity change, % at 7.5 µM; 300,000 compounds, 0.4% hits; in the data active = activity change below about -75%, passing the limit was not always enough;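 note: luminescence divided by OD600 gain over 9 h not by final OD600 alone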
T cruzi repl – inhibitors of intracellular T. cruzi growth, primary screen, luminescence, NIH3T3 host cells. T. cruzi beta-gal in NIH3T3, 90 h. inhibition, % (concentration not given with the values). 300,000 compounds, 1.4% hits;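 active = mean inhibition across valid replicates above about 55%, limit read from the data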;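 note: signal also drops with host cell toxicity which is not excluded here; 0% = plate median of DMSO wells and 100% = zero luminescence signal; higher percent means less beta-gal luminescence so fewer parasites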
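Read-out: Parasite load inhibition, % | Test system: Mouse NIH/3T3 fibroblasts infected with β-gal-expressing T. cruzi Tulahuen C4 | Amount: 5,000 cells/well | Medium: DMEM, 2% fetal bovine serum | Signal: GalScreen β-gal luminescence, detergent lysis, 60 min | Timing: 3 h attach, ≥90 h co-culture | Also added: Tulahuen C4 trypomastigotes, 5000/well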
* marks the source's active call; other numbers are inactive results.

`CC1(C)Oc2ccc3ccc(=O)oc3c2/C(=C/NNC(N)=O)C1=O` gave pCIP destab 0.6, UBC13 inh 11.1, PP1 inh 2.7, AI-2 QS mod 28.5 and T cruzi repl -4.0.
Screening Cc1cc(C)cc(NC(=O)c2ccc([N+](=O)[O-])o2)c1 returned pCIP destab -15.3, UBC13 inh -3.3, AI-2 QS mod -110.1* and T cruzi repl 20.4.
Screening COc1ccc(/C=N/Nc2c(Cl)cc(Cl)cc2Cl)cc1CN1CCOCC1 returned pCIP destab -4.4, UBC13 inh 2.6, PP1 inh -10.5, AI-2 QS mod 42.2 and T cruzi repl -4.0.
For COc1ccc(C2CC(c3cccs3)=NN2C(=O)c2ccccc2)cc1OC (stereo unspecified) the results were pCIP destab 3.4, UBC13 inh 8.7, PP1 inh 0.2, AI-2 QS mod 7.8 and T cruzi repl -6.3.
C=CCNc1nc(-c2ccccn2)nnc1-c1ccccc1 was read as pCIP destab -12.4, UBC13 inh -16.0, PP1 inh 2.9, AI-2 QS mod 3.5 and T cruzi repl 69.1*.
For COc1cc(C(Nc2ccccn2)c2ccc3ccc(C)nc3c2O)cc(OC)c1O (stereo unspecified) the results were pCIP destab -5.3, UBC13 inh -9.1, PP1 inh 1.2, AI-2 QS mod 52.4 and T cruzi repl 51.8.
`C#CCOCCOCCOCCNc1nc(N2CCN(C(=O)[C@H](CCC(=O)O)n3cc(C(N)CC(C)C)nn3)CC2)nc(N2CCN(C(=O)[C@H](Cc3ccc(O)cc3)n3cc(C(N)CC(C)C)nn3)CC2)n1` (stereo partly specified) gave pCIP destab -13.6, UBC13 inh 1.5, PP1 inh 2.3, AI-2 QS mod -6.4 and T cruzi repl -2.6.
`O=[N+]([O-])c1cccnc1N1CCC(c2cc(-c3ccc(Cl)cc3Cl)n[nH]2)CC1` gave pCIP destab -24.3, UBC13 inh 5.9, PP1 inh 7.9, AI-2 QS mod 19.2 and T cruzi repl 44.2.
Screening COc1cccc(C(=O)Nc2ccccc2)c1 returned pCIP destab 4.7, UBC13 inh 4.6, PP1 inh 0.0, AI-2 QS mod 16.7 and T cruzi repl -14.9.
CCCCCCNC(=O)N[C@H](C(=O)NCCC[C@H]1CN2C(=NC[C@H]2C)N1CCC(c1ccccc1)c1ccccc1)C(C)O (stereo partly specified) was read as pCIP destab -3.8, UBC13 inh 48.9* and PP1 inh 1.2.
Screening O=c1c2c(nc3cc(-c4ccccc4Cl)[nH]n13)CCS2 returned pCIP destab 8.7, UBC13 inh 13.4, PP1 inh 16.8*, AI-2 QS mod 10.5 and T cruzi repl -26.4.
For Cc1cc(O)c(-c2cc(O)c(C)cc2O)cc1O the results were pCIP destab -3.8, UBC13 inh -2.3, PP1 inh -1.3, AI-2 QS mod 8.5 and T cruzi repl 55.4*.
`C1CCC(CNc2c3c(nc4nnnn24)CCCC3)CC1` gave pCIP destab -1.5, UBC13 inh 12.8, PP1 inh 1.6, AI-2 QS mod 20.6 and T cruzi repl 68.0*.
CCOc1ccc(NC(=O)NNC(=O)c2cc3ccccc3cc2O)cc1 was read as pCIP destab -1.1, UBC13 inh 7.1, PP1 inh 9.6, AI-2 QS mod 16.2 and T cruzi repl 2.6.
For O=c1c2ccc([N+](=O)[O-])cc2ncn1CCOc1ccc(Cl)cc1 the results were pCIP destab 3.7, UBC13 inh 2.3, PP1 inh 2.4, AI-2 QS mod 19.5 and T cruzi repl 63.3*.
Screening COc1ccc(C2CC(c3ccccc3)=NN2C(=O)COC(=O)c2nc3nc(C)cc(C)n3n2)cc1 (stereo unspecified) returned pCIP destab -11.5, UBC13 inh 4.1, PP1 inh -1.7, AI-2 QS mod 9.4 and T cruzi repl 70.1*.
`CCOC(=O)CC1CCCCN1C(=O)CCCn1nnnc1CN1CCC(C)CC1` (stereo unspecified) gave pCIP destab -5.2, UBC13 inh -9.4, PP1 inh -6.2, AI-2 QS mod -2.7 and T cruzi repl 14.0.
`CSc1ncccc1C(=O)NCC(c1cccs1)N1CCOCC1` (stereo unspecified) gave UBC13 inh 2.8, PP1 inh -5.2, AI-2 QS mod 10.1 and T cruzi repl -3.1.
For Cc1ccc(NC(=O)COc2ccc(CCO)cc2-n2nc3ccccc3n2)cc1C the results were pCIP destab -5.3, UBC13 inh 8.0, PP1 inh 1.9, AI-2 QS mod -8.8 and T cruzi repl 56.7*.
For COc1ccccc1NS(=O)(=O)c1cc(NC(=O)Nc2ccc(Cl)cc2Cl)ccc1N1CCCCC1 the results were pCIP destab -4.9, UBC13 inh -10.3, PP1 inh 8.4, AI-2 QS mod 4.8 and T cruzi repl 59.4*.
Screening CCCC(=O)Nc1cc(C(=O)O)ccc1Sc1ccccc1 returned pCIP destab 9.3, UBC13 inh -1.4, PP1 inh -1.8, AI-2 QS mod 28.8 and T cruzi repl -5.6.
Screening Cc1cc2c(cc1S(=O)(=O)CCC(=O)NC1CCC(C)CC1)OCC(=O)N2 (stereo unspecified) returned pCIP destab -6.7, UBC13 inh 1.6, PP1 inh 2.5, AI-2 QS mod -0.4 and T cruzi repl -1.0.
For COc1ccc(C(=O)NC2CCN(CC(=O)NCc3ccccc3)CC2)cc1 the results were pCIP destab -2.5, UBC13 inh -2.6, PP1 inh -0.1, AI-2 QS mod -2.6 and T cruzi repl -1.8.
Screening O=C(O)CCCCCCCCCCP(=O)(c1ccccc1)c1ccccc1 returned pCIP destab -15.3, UBC13 inh -4.3, PP1 inh 0.7, AI-2 QS mod 6.4 and T cruzi repl 23.0.
CCCOc1ccc(-c2c(C(=O)N/N=C/c3ccc(C)cc3)nnn2-c2nonc2N)cc1 was read as pCIP destab 0.9, UBC13 inh -1.5, PP1 inh 1.5, AI-2 QS mod 88.1 and T cruzi repl 9.0.
For CC(=O)c1cccc(NC(=O)c2ccc([N+](=O)[O-])o2)c1 the results were UBC13 inh -16.8, PP1 inh -3.5, AI-2 QS mod inconclusive and T cruzi repl 21.2.
C#CCn1c(=NC(=O)c2ccc(S(=O)(=O)N3CCCc4ccccc43)cc2)sc2cc(S(N)(=O)=O)ccc21 was read as pCIP destab -19.6, UBC13 inh -17.0, PP1 inh 15.6*, AI-2 QS mod 1.4 and T cruzi repl 55.5*.
O=C(c1ccco1)N(CCC(c1ccccc1)c1ccco1)Cc1ccco1 (stereo unspecified) was read as pCIP destab -22.1, UBC13 inh 0.7, PP1 inh 16.9*, AI-2 QS mod 25.1 and T cruzi repl -3.8.
`CCN1CCN(c2ccc(S(=O)(=O)N3CCOCC3)cc2NC(=O)CCC(C)C)CC1` gave UBC13 inh -6.5, PP1 inh -5.1, AI-2 QS mod 19.3 and T cruzi repl 55.8*.
CCOc1ccc(NC(=O)COc2ccc(-n3cnnn3)cc2)cc1 was read as UBC13 inh 0.1 and PP1 inh -4.7.
